The target of series [1] is T1, N-acylethanolamine-hydrolyzing acid amidase (Homo sapiens, UniProt Q02083).
T1 sequence (Q02083 whole entry): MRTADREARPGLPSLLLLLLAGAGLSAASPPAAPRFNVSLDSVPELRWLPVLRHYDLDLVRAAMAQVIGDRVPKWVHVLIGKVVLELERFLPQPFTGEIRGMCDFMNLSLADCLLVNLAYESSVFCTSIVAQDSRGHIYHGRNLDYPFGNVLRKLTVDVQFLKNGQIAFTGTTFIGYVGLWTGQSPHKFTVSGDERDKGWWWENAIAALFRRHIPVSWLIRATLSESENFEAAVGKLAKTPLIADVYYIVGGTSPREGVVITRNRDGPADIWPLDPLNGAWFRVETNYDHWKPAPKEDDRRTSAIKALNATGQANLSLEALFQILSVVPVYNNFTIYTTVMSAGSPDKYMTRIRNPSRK
In words: Inhibition of human NAAA expressed in HEK293 cells preincubated for 10 mins followed by N-(4-methyl-2-oxo-chromen-7-yl)-hexadecanamide substrate addition for 50 mins by fluorescence assay. Format: cell-based.

For series [2], the species on record is Homo sapiens. Put plainly: Selectivity ratio of IC50 for human acid ceramidase to IC50 for recombinant human NAAA.
The target of series [3] is T2, Acid ceramidase (Homo sapiens, UniProt Q13510).
T2 sequence (Q13510 whole entry): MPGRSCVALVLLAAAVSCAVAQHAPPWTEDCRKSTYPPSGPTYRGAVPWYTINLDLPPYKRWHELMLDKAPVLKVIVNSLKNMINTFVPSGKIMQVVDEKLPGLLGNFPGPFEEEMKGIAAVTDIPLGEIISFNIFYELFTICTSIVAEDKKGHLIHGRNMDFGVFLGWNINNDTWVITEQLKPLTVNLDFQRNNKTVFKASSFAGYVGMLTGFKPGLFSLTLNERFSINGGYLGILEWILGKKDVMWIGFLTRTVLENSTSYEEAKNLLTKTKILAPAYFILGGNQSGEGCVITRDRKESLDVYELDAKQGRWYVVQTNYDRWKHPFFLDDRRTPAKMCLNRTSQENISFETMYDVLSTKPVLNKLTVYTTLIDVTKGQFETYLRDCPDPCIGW
Put plainly: Inhibition of human acid ceramidase by UPLC/MS analysis.

The target in series [4] is T3, Fatty-acid amide hydrolase 1 (Homo sapiens) (UniProt O00519).
T3 sequence (whole entry): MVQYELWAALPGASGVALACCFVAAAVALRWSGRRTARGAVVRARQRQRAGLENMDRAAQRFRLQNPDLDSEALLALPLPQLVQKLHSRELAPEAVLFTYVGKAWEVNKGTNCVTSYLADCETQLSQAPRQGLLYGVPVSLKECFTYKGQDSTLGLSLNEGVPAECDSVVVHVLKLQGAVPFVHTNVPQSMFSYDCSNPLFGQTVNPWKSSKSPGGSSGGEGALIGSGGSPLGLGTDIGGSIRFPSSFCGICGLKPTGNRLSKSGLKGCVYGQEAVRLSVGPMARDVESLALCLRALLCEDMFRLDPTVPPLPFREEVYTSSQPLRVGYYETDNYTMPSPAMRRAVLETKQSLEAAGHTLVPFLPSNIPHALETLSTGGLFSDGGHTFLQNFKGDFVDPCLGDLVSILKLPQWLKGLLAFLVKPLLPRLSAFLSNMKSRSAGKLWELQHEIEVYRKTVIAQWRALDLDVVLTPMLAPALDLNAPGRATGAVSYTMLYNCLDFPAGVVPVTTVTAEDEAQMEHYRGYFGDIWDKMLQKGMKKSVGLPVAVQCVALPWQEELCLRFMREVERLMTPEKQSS
Put plainly: Inhibition of human FAAH at 10 uM by fluorescence assay. The method, boiled down: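 Enzyme source: membrane pellet (105,000 × g, re-suspended in PBS) from HEK293 cells stably transfected with h-FAAH-1; fluorogenic read-out; percent inhibition at 10 µM from two determinations.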

Series [5] in a line: Half life in mouse plasma after 2 hrs by LC/MS-MS analysis. Format: ADME, cell-free.
Series [6] in a line: Half life in mouse liver microsomes preincubated for 15 mins followed by NADPH addition measured after 1 hr by LC/MS-MS analysis. Format: ADME.
The nature of series [7]: Half life in rat plasma after 2 hrs by LC/MS-MS analysis. Format: ADME, cell-free.
Series [8] in a line: Half life in rat liver microsomes preincubated for 15 mins followed by NADPH addition measured after 1 hr by LC/MS-MS analysis. Format: ADME.
A short description of series [9]: Kinetic solubility of the compound in PBS at pH 7.4 after 24 hrs by UPLC/MS analysis. Format: physicochemical. The conditions noted are these: read-out: Kinetic_solubility. In outline:
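Kinetic solubility measured in PBS, pH 7.4; mean of three or more determinations.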

For series [10], the target named is T1, N-acylethanolamine-hydrolyzing acid amidase. Put plainly: Inhibition of human NAAA expressed in HEK293 cells preincubated for 10 mins followed by N-(4-methyl-2-oxo-chromen-7-yl)-hexadecanamide substrate addition for 50 mins by microplate reader analysis.

Converted amounts (≈) assume the structure as drawn. Bounds are passed on as bounds.

Data on 14 compounds can be found in ChEMBL document CHEMBL3769304, “Potent α-amino-β-lactam carbamic acid ester as NAAA inhibitors. Synthesis and structure-activity relationship (SAR) studies” (Eur J Med Chem, 2016).

For the compound `COc1ccc(CCCCOC(=O)N[C@H]2CNC2=O)cc1`, in series [1], half-maximal inhibition (IC50) required 520 nM.

In series [1], `O=C(N[C@H]1CNC1=O)OCCCCc1ccc(C(F)(F)F)cc1` had an IC50 of 73 nM. Compared with the last compound, the IC50 is about 7.1-fold lower.

For `O=C(N[C@H]1CNC1=O)OCCCOC1CCCCC1`, 2670 nM corresponded to half-maximal inhibition in [1] (IC50).

On to `O=C(N[C@H]1CNC1=O)OCc1ccc(C2CCCCC2)cc1`, for which, in [2], the Ratio IC50 was 125. The compound further had an IC50 in series [3] of 1.51 µM. The same compound returned an inhibition in series [4] of less than 10%. For the same compound, the half-life in series [5] was 57 min; in series [6], 5 min; in [7] it was 104 min; in series [8] it was less than 5 min. In addition, in series [9], the solubility kinetic at 24 h was determined as 51 µM (≈ 15.4 µg/mL).

As to `CCCCc1ccc(COC(=O)N[C@H]2CNC2=O)cc1`, the Ratio IC50 in series [2] is 55. The midpoint of inhibition in series [3], the IC50, lay at 0.39 µM. Also, in series [4], the inhibition is less than 10%. The half-life in [5] is 29 min; in series [6] it was less than 5 min; in [7], greater than 120 min; in series [8], less than 5 min. In series [9], the solubility kinetic at 24 h is 83 µM (≈ 22.9 µg/mL).

In [1], `O=C(N[C@H]1CNC1=O)OCCCCc1ccccc1` yielded an IC50 of 1110 nM.

In the case of `CCCOc1ccc(COC(=O)N[C@H]2CNC2=O)cc1`, in series [3], it took 2.41 µM to reach half-maximal inhibition (IC50). Moreover, the inhibition in [4] is less than 10%. The half-life in [5] was 31 min; in series [6], 11 min; in series [7], greater than 120 min; in series [8], less than 5 min. In addition, in series [9], the solubility kinetic at 24 h was greater than 250 µM.

With `O=C(N[C@H]1CNC1=O)OCc1ccc2c(c1)CCC2`, half-maximal inhibition in [1] (IC50) was put at 130 nM. This counts as sub-micromolar.

On to `O=C(N[C@H]1CNC1=O)OCCCCC1CCCCC1`, for which it took 6.27 µM to reach half-maximal inhibition in series [3] (IC50). Also, the inhibition in series [4] was less than 10%. Further, the half-life was 41 min in series [5], less than 5 min in series [6], 12 min in [7] and less than 5 min in [8]. Besides, the solubility kinetic at 24 h in [9] was 144 µM (≈ 38.6 µg/mL).

For `O=C(N[C@H]1CNC1=O)OCCCC1CCCCC1`, it took 44 nM to reach half-maximal inhibition in series [1] (IC50).

The compound `Cc1ccc(COC(=O)N[C@H]2CNC2=O)cc1` registered an IC50 in series [1] of 1040 nM.

Consider `O=C(N[C@H]1CNC1=O)OCc1ccc2c(c1)OC(F)(F)O2`, for which the Ratio IC50 in series [2] amounted to 365. In addition, the IC50 in series [3] came to 8.09 µM. This compound had an inhibition in series [4] of less than 10%. The half-life is 25 min in series [5], 30 min in [6], greater than 120 min in series [7] and 40 min in series [8]. Also, in [9], the solubility kinetic at 24 h was greater than 250 µM.

Regarding `O=C(N[C@H]1CNC1=O)OCCCCC1CCC(F)(F)CC1`, the Ratio IC50 in [2] worked out at 140. The compound also showed an IC50 in [3] of 10.5 µM. In series [4], this compound showed an inhibition of less than 10%. The half-life in [5] worked out at 33 min; in [6], 34 min; in series [7], 7 min; in series [8] it was 10 min. The solubility kinetic at 24 h in [9] was greater than 250 µM.

In series [10], `CCCCCCCCC(=O)N[C@H]1CNC1=O` yielded an IC50 of 340 nM.
